The species entered for test [1] is Bos taurus. The test is described as follows: Inhibition of bovine PDE4 using [3H]cAMP as substrate at 10 uM. An outline of the steps:
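Enzyme was PDE4 isolated from the media layer of bovine aorta, run in the two-step activity assay at 1 μM cAMP.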

The subject of test [2] is Mus musculus. The test is described as follows: Antiinflammatory activity in A/J mouse assessed as inhibition of LPS-induced airway elastance provoked by methacholine at 100 umol/kg, po administered 1 hr prior to LPS-challenge measured after 18 hrs relative to vehicle-treated control. It is filed as functional.
The target of test [3] is cGMP-dependent 3',5'-cyclic phosphodiesterase (Homo sapiens, UniProt O00408). The test is described as follows: Inhibition of human PDE2 using [3H]cAMP as substrate at 10 uM.
The subject of test [4] is Mus musculus. The test is described as follows: Antiinflammatory activity in A/J mouse assessed as inhibition of neutrophil accumulation in bronchoalveolar space at 100 umol/kg, po administered 1 hr prior to LPS-challenge measured after 18 hrs relative to vehicle-treated control. It is filed as functional. To be noted: Lung.
For test [5], the species on record is Bos taurus. The test is described as follows: Inhibition of bovine PDE5 using […] as substrate at 10 uM.
Test [6] has as its system Mus musculus. The test is described as follows: Antiinflammatory activity in A/J mouse assessed as inhibition of LPS-induced airway resistance provoked by methacholine at 100 umol/kg, po administered 1 hr prior to LPS-challenge measured after 18 hrs relative to vehicle-treated control. The format is functional.
The test system of test [7] is PBMC. The test is described as follows: Antiinflammatory activity in human PBMC assessed as inhibition of LPS-induced TNFalpha production at 10 uM after 24 hrs by ELISA relative to control. The format is functional. (An ELISA detects its analyte on a solid surface through an enzyme-linked reagent.)
Test [8] deals with Mus musculus. The test is described as follows: Antiinflammatory activity in A/J mouse lung assessed as inhibition of LPS-induced TNFalpha production at 100 umol/kg, po administered 1 hr prior to LPS-challenge measured after 18 hrs relative to vehicle-treated control. It is filed as functional.
A short description of test [9]: Inhibition of PDE6 at 10 uM.
Test [10] is described as follows: Inhibition of bovine PDE3 using [3H]cAMP as substrate. On the set-up: species or system Bos taurus.
The species entered for test [11] is Bos taurus. The test is described as follows: Inhibition of bovine PDE1 using [3H]cAMP as substrate at 10 uM.
Test [12] has as its system Mus musculus. The test is described as follows: Antiinflammatory activity in A/J mouse lung assessed as inhibition of LPS-induced IL6 production at 100 umol/kg, po administered 1 hr prior to LPS-challenge measured after 18 hrs relative to vehicle-treated control. It is filed as functional.
Test [13] relates to PBMC. The test is described as follows: Antiinflammatory activity in human PBMC assessed as inhibition of LPS-induced TNFalpha production after 24 hrs by ELISA. The format is functional, cell-based.
Test [14] in a line: Inhibition of bovine PDE4 using [3H]cAMP as substrate. Further details: species or system Bos taurus.
Test [15] relates to Mus musculus. The test is described as follows: Antiinflammatory activity in A/J mouse assessed as inhibition of leukocyte accumulation in bronchoalveolar space at 100 umol/kg, po administered 1 hr prior to LPS-challenge measured after 18 hrs relative to vehicle-treated control. It is filed as functional. To be noted: Lung.

In general, inhibition refers to the percentage by which the read-out fell short of the control. One may read the inhibition in vivo as how much of the control response was suppressed. In general, IC50 refers to the concentration at which inhibition is half-maximal. Low values mean greater potency, high ones weaker potency. Broadly, the EC50 is the concentration at which the effect is half-maximal.

Chain of cGMP-dependent 3',5'-cyclic phosphodiesterase (O00408 whole entry): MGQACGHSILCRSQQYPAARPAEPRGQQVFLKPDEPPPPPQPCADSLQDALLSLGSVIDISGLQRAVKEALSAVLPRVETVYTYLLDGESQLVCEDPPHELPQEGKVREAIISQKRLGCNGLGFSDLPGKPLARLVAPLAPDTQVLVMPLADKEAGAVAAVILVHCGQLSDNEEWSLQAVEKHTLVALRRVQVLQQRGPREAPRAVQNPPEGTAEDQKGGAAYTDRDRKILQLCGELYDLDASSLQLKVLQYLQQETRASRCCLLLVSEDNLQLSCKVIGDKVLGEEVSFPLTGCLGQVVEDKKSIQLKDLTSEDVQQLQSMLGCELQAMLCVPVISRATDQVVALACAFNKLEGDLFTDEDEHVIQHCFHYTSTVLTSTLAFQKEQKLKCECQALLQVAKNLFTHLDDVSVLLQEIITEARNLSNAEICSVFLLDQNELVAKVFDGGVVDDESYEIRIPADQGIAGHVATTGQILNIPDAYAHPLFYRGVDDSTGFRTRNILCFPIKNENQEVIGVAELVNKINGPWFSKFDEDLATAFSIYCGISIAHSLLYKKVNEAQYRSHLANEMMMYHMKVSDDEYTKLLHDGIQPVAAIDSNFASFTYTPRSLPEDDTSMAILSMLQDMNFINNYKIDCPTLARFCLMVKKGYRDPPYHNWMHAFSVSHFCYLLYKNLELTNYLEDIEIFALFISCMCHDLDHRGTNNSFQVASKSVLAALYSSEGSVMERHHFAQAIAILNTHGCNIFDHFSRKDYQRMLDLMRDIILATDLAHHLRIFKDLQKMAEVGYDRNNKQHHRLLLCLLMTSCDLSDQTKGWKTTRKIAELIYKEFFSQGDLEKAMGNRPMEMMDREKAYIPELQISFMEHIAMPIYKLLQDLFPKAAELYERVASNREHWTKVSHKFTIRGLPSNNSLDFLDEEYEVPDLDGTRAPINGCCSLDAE

Turning to `COc1ccc(C(=O)N/N=C/c2ccc(Cl)cc2)cc1OC`, in the test filed under Bos taurus [1], the inhibition was 6.4%.
Consider `COc1ccc(/C=N/N(C)C(=O)c2ccc(Cl)cc2)cc1OC`, for which the inhibition in the test filed under Bos taurus [1] stood at 97%; in test [3], 26.6%; in the test listed under Bos taurus [5], 27.5%; in [9], 34%; in the test filed under Bos taurus [11] it was 17.7%. The inhibition in vivo at 100 µmol/kg amounted to 72% in the test with Mus musculus [2]; 54% in the test with Mus musculus [4]; 33% in the test on Mus musculus [6]; 54% in the test with Mus musculus [8]; 59% in the test with Mus musculus [12]; 69% in the test on Mus musculus [15]. Besides, the inhibition at 10 µM in the test with PBMC [7] came to 88%. Moreover, the values for the IC50 in test [10] and in test [14] were 6.7 µM and 0.15 µM, respectively. In addition, the concentration giving a half-maximal response (EC50) in the test with PBMC [13] worked out at 1.03 µM.
As to `COc1ccc(/C=N/N(C)C(=O)c2ccc(OC)c(OC)c2)cc1`, in the test filed under Bos taurus [1], the inhibition came out at 45.8%.
The same measure, in the same setting: under `COc1ccc(C(=O)N/N=C/c2c(C)nc3ccccn23)cc1OC` stands 7.7%; under `COc1ccc(C(=O)N(C)/N=C/c2ccc(O)cc2)cc1OC`, 27%.
Consider `COc1ccc(-c2nn(C(=O)c3ccccc3)c3ccccc23)cc1OC`, for which the inhibition in the test listed under Bos taurus [1] amounted to 81.2%. In [14], this compound displayed an IC50 of 4.1 µM.
Compound `COc1ccc(/C=N/NC(=O)c2ccc3c(c2)OCO3)cc1OC` showed an inhibition in the test filed under Bos taurus [1] of 16%.
For the compound `COc1ccc(/C=N/NC(=O)c2ccc(O)cc2)cc1OC`, the inhibition in the test listed under Bos taurus [1] amounted to 13.6%.
In the case of `COc1ccc(C(=O)N(C)/N=C/c2ccc(Cl)cc2)cc1OC`, the inhibition in the test listed under Bos taurus [1] is 40.4%.
The compound `COc1ccc(/C=N/N(C)C(=O)c2c(C)nc3ccccn23)cc1OC` showed an inhibition in the test filed under Bos taurus [1] of 45.9%.
Regarding `COc1ccc(C(=O)N(C)/N=C/c2ccccc2)cc1OC`, in the test listed under Bos taurus [1], the inhibition is 22.8%.
The compound `COc1ccc(C(=O)N/N=C/c2ccc(O)cc2)cc1OC` showed an inhibition in the test filed under Bos taurus [1] of 1.5%.
For the compound `COc1ccc(C(=O)N/N=C/c2ccccc2)cc1OC`, the inhibition in the test listed under Bos taurus [1] worked out at 5.8%.
In turn, `COc1ccc(/C=N/NC(=O)c2ccc(OC)c(OC)c2)cc1` registered an inhibition in the test filed under Bos taurus [1] of 6.6%.
Same read-out and setting: next, `COc1ccc(/C=N/NC(=O)c2ccccc2)cc1OC`: 13.1%; `COc1ccc(/C=N/NC(=O)c2c(C)nc3ccccn23)cc1OC`: 41.5%.
In the test listed under Bos taurus [1], `COc1ccc(/C=N/N(C)c2ncnc3ccccc23)cc1OC` gave an inhibition of 98%. Moreover, the inhibition in vivo at 100 µmol/kg in the test with Mus musculus [2] worked out at 66%; in the test with Mus musculus [4] it was 49%; in the test with Mus musculus [6], 82%; with Mus musculus [8], 70%; in the test on Mus musculus [12] it was 86%; in the test on Mus musculus [15], 47%. Also, the EC50 with PBMC [13] is 1.3 µM. The concentration for half-maximal inhibition (IC50) in test [14] turned out to be 0.19 µM.
`COc1ccc(C2=NNC(=O)c3ccccc3C2)cc1OC`: the inhibition in the test filed under Bos taurus [1] was 78.8%. For the same compound, in the test with PBMC [7], the inhibition at 10 µM worked out at 14%. The IC50 in [14] worked out at 5.2 µM.
Take `COc1ccc(/C=N/NC(=O)c2ccc(Cl)cc2)cc1OC`: the inhibition in the test listed under Bos taurus [1] was 7.5%.
Compound `COc1ccc(C(=O)N/N=C/c2ccc(OC)c(OC)c2)cc1` yielded an inhibition in the test filed under Bos taurus [1] of 9.7%.
Still for that read-out and setting: under `COc1ccc(C(=O)N(C)/N=C/c2ccc3c(c2)OCO3)cc1OC` stands 19.8%.
`COc1ccc(C2=NN(C)C(=O)c3ccccc3C2)cc1OC` had an inhibition in the test listed under Bos taurus [1] of 76.5%. Besides, in the test on PBMC [7], the inhibition at 10 µM was found to be 20%. Further, the IC50 in [14] was determined as 7.3 µM.
With `COc1ccc(/C=N/NC(=O)c2ccc(OC)c(OC)c2)cc1OC`, the inhibition in the test filed under Bos taurus [1] turned out to be 10.7%.
Turning to `COc1ccc(C(=O)N/N=C/c2ccc3c(c2)OCO3)cc1OC`, the inhibition in the test listed under Bos taurus [1] turned out to be 10.5%.

The values above are taken from ChEMBL document CHEMBL2169806, “Design, synthesis, and pharmacological evaluation of N-acylhydrazones and novel conformationally constrained compounds as selective and potent orally active phosphodiesterase-4 inhibitors” (J Med Chem, 2012).
